Measurements collected from several papers.
Lines come from different studies, so protocols differ.
Read-out: metabolic stability
Species: human

| SMILES | test system | setting | measurement | value |
| --- | --- | --- | --- | --- |
| CC1(C)NC(=O)N(c2cc(Cl)c(F)c(C(F)(F)F)c2)C1=O | liver microsomes | – | microsomal CLint | < 7 µL/min/mg |
| C[C@]12CC[C@H]3[C@@H](CCC4=CC(=O)CC[C@@]43C)[C@@H]1CC[C@@H]2O | liver microsomes | pH 7.4 | scaled CLint | 125 mL/min/kg |
| O=C1CCC(N2Cc3c(ccc4c3OCC43CCN(Cc4ccccc4)CC3)C2=O)C(=O)N1 (stereo not shown) | liver microsomes | 1 µM | scaled CLint | 20.9 mL/min/kg |
| Cc1[nH]c(C)c(S(=O)(=O)Nc2ccc(S(F)(F)(F)(F)F)cc2)c1C(=O)N1CCC(F)(F)C1 | liver microsomes | – | microsomal CLint | 26 µL/min/mg |
| O=c1[nH]c2ccccc2n1C1CCN(CCCC(c2ccc(F)cc2)c2ccc(F)cc2)CC1 | liver microsomes | 100 ng/mL | microsomal CLint | 3.4 µL/min/mg |
| Cc1[nH]c(C)c(S(=O)(=O)Nc2ccc(S(F)(F)(F)(F)F)c(Cl)c2)c1C(=O)N1CCC(F)(F)C1 | liver microsomes | – | microsomal CLint | 53.1 µL/min/mg |
| CC1(C)NC(=O)N(c2ccc(F)c(C(F)(F)F)c2F)C1=O | liver microsomes | – | microsomal CLint | < 7 µL/min/mg |
| C[C@]12CC[C@H]3[C@@H](CCC4=CC(=O)CC[C@@]43C)[C@@H]1CC[C@@H]2O | liver microsomes | – | microsomal CLint | 63.9 µL/min/mg |
| CC(C)CC(=O)OC[C@H]1O[C@@](C#N)(c2ccc3c(N)ncnn23)[C@H](O)[C@@H]1O | hepatocytes | – | hepatocyte CLint | > 318 µL/min/10⁶ cells |
| NCCOCC(=O)N1CCCC(C(=O)NCc2nc(-c3ccc(-c4ccc(F)cc4)cc3)cs2)C1 (stereo not shown) | liver microsomes | – | scaled CLint | < 4.3 mL/min/kg |
